What was measured:
HUVEC = assay: Antiproliferative activity against HUVEC after 72 hrs by MTT assay; format: cell-based; settings: Homo sapiens
Summary of the method: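 HUVEC (passage 3-5) grown in endothelial growth medium at 37 C; 2000 cells/well seeded in triplicate. After attachment, fresh medium with compound for 72 h. MTT 0.25 mg/mL added for 2 h at 37 C, formazan dissolved in isopropanol, absorbance read at 570 nm. Value is concentration giving 50% growth inhibition.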

[1] = Antiproliferative activity against BAEC; format: functional, cell-based; settings: Bos taurus
[2] = molecular target: Methionine aminopeptidase 2 (Homo sapiens) (UniProt P50579); assay: Inhibition of MetAP2 assessed as remaining enzyme activity at 200 nM after 8 hrs relative to untreated control
Summary of the method: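 MetAP2 at 20 nM final was incubated with compound at 200 nM final in 1% glycerol, 20 mM HEPES, 100 mM KCl, 0.1 mM CoSO4. Triplicate samples were taken at 1, 2, 4 and 8 h, and residual activity was read with Met-AMC substrate. Result is percent activity remaining at 8 h.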

Rattus norvegicus [3] = assay: CNS toxicity in rat assessed as incidence of seizures at 6 mg/kg, iv qd for 14 days; settings: in vivo, 336 h
Rattus norvegicus [4] = assay: CNS toxicity in rat assessed as incidence of seizures at 60 mg/kg, iv qd for 14 days; settings: in vivo, 336 h

Methionine aminopeptidase 2 (Homo sapiens), sequence (P50579 2-478 limits assumed): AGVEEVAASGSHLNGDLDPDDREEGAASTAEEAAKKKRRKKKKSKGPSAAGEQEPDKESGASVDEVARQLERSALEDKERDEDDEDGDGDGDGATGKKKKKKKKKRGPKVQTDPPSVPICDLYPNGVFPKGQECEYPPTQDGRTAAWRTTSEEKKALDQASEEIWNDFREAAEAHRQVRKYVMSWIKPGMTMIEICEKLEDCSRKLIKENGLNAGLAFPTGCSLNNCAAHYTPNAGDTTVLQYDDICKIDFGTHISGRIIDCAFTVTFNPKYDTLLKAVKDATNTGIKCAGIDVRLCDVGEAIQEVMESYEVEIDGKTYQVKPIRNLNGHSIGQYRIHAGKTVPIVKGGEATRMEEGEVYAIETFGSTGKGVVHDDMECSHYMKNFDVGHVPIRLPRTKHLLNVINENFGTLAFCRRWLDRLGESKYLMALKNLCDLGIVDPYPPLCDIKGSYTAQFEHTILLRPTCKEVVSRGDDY

| SMILES | IC50 (HUVEC) [nM] | IC50 [1] [nM] | Activity [2] [%] | Activity (Rattus norvegicus [3]) | Activity (Rattus norvegicus [4]) |
| --- | --- | --- | --- | --- | --- |
| COC(=O)[C@@H](NC(=O)O[C@@H]1CC[C@]2(CO2)[C@H]([C@@]2(C)O[C@@H]2CC=C(C)C)[C@@H]1OC)C(C)C | 0.018 | 0.017 | – | – | – |
| CO[C@H]1[C@@H]([C@@]2(C)O[C@@H]2CC=C(C)C)[C@]2(CC[C@H]1OC(=O)N[C@@H](C(=O)NCCC1CCCN1C)C(C)C)CO2 (stereo partly specified) | 0.6 | – | 4.5 | – | – |
| CO[C@H]1[C@@H]([C@@]2(C)O[C@@H]2CC=C(C)C)[C@]2(CC[C@H]1OC(=O)NC(=O)CCl)CO2 | 0.25 | – | 4 | – | – |
| CO[C@H]1[C@@H]([C@@]2(C)O[C@@H]2CC=C(C)C)[C@]2(CC[C@H]1OC(=O)N[C@@H](C(=O)NN1CCOCC1)C(C)C)CO2 | 1.7 | – | 5.2 | – | – |
| CO[C@H]1[C@@H]([C@@]2(C)O[C@@H]2CC=C(C)C)[C@]2(CC[C@H]1OC(=O)N[C@@H](C(N)=O)C(C)C)CO2 | 0.095 | 0.046 | 2.8 | Non-toxic | Non-toxic |
| CO[C@H]1[C@@H]([C@@]2(C)O[C@@H]2CC=C(C)C)[C@]2(CC[C@H]1OC(=O)N[C@@H](C(=O)NCCN1CCCC1)C(C)C)CO2 | 0.6 | – | 2.6 | – | – |
| CO[C@H]1C([C@@]2(C)O[C@@H]2CC=C(C)C)[C@]2(CC[C@H]1OC(=O)NCCC[N+](C)(C)C)CO2 (single isomer, unassigned) | > 100 | – | 5.4 | – | – |
| CO[C@H]1C([C@@]2(C)O[C@@H]2CC=C(C)C)[C@]2(CC[C@H]1OC(=O)NC(C)(C)C)CO2 (single isomer, unassigned) | 1.1 | – | – | – | – |
| CO[C@H]1C([C@@]2(C)O[C@@H]2CC=C(C)C)[C@]2(CC[C@H]1OC(=O)N[C@@H](C(=O)Nc1cccc(C(=O)O)c1)C(C)C)CO2 (single isomer, unassigned) | 15 | – | 4.3 | – | – |
| CO[C@H]1C([C@@]2(C)O[C@@H]2CC=C(C)C)[C@]2(CC[C@H]1OC(=O)NCc1ccc(C(=O)O)cc1)CO2 (single isomer, unassigned) | 0.7 | – | 3.5 | – | – |
| CO[C@H]1C([C@@]2(C)O[C@@H]2CC=C(C)C)[C@]2(CC[C@H]1OC(=O)NC(C)(C)C(N)=O)CO2 (single isomer, unassigned) | 1.7 | – | 24 | – | – |
| CO[C@H]1C([C@@]2(C)O[C@@H]2CC=C(C)C)[C@]2(CC[C@H]1OC(=O)NC1(C(N)=O)CCCC1)CO2 (single isomer, unassigned) | 0.7 | – | 13 | – | – |
| CO[C@H]1C([C@@]2(C)O[C@@H]2CC=C(C)C)[C@]2(CC[C@H]1OC(=O)NN1CCOCC1)CO2 (single isomer, unassigned) | 0.7 | – | 5.7 | – | – |
| CO[C@H]1C([C@@]2(C)O[C@@H]2CC=C(C)C)[C@]2(CC[C@H]1OC(=O)NCCC1CCC[N+]1(C)C)CO2 (single isomer, unassigned) | > 100 | – | 6.3 | – | – |
| COC(=O)[C@H](NC(=O)O[C@@H]1CC[C@]2(CO2)C([C@@]2(C)O[C@@H]2CC=C(C)C)[C@@H]1OC)c1ccccc1 (single isomer, unassigned) | 0.036 | 0.035 | – | – | – |
| CO[C@H]1C([C@@]2(C)O[C@@H]2CC=C(C)C)[C@]2(CC[C@H]1OC(=O)NCCN1CCCC1)CO2 (single isomer, unassigned) | 0.1 | – | 3.5 | – | – |
| CO[C@H]1C([C@@]2(C)O[C@@H]2CC=C(C)C)[C@]2(CC[C@H]1OC(=O)NC(C)C)CO2 (single isomer, unassigned) | 0.06 | – | 3 | – | – |
| COC(=O)[C@H](NC(=O)O[C@@H]1CC[C@]2(CO2)C([C@@]2(C)O[C@@H]2CC=C(C)C)[C@@H]1OC)C(C)C (single isomer, unassigned) | 0.04 | 0.048 | – | – | – |
| CO[C@H]1C([C@@]2(C)O[C@@H]2CC=C(C)C)[C@]2(CC[C@H]1OC(=O)NCCC1CCCN1C)CO2 (single isomer, unassigned) | 0.2 | – | 5.4 | – | – |
| COC(=O)[C@@H](CC(C)C)NC(=O)O[C@@H]1CC[C@]2(CO2)C([C@@]2(C)O[C@@H]2CC=C(C)C)[C@@H]1OC (single isomer, unassigned) | 0.038 | 0.118 | – | Toxic | Toxic |
| CO[C@H]1C([C@@]2(C)O[C@@H]2CC=C(C)C)[C@]2(CC[C@H]1OC(=O)N1CCC(C(=O)O)CC1)CO2 (single isomer, unassigned) | 1.3 | – | 8.3 | – | – |
